Screening data from PubChem BioAssay.
Only some compounds are listed: those with a hit (about 4.3% of all), similar ones and a draw of the others.
HTR2A ag = agonists of mouse serotonin 5-HT2A receptor (HTR2A); 360,000 compounds, 0.66% hits; CHO-K1 mHTR2A beta-arrestin complementation, luminescence; percent of 30 µM serotonin response; AID 624169; activation, % at 7.6 µM;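 active = activation above a run cutoff, the mean activation of all tested compounds plus 3 SD, cut at about 14% in these data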;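 note: 0% = plate median of compound wells and 100% = 30 µM serotonin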
MC4R antag cAMP = antagonists of human melanocortin 4 receptor (MC4R). P32245. inhibition, % at 6.5 µM. 360,000 compounds, 0.48% hits. AID 540295. MC4R-expressing cells, MTII-stimulated cAMP, LANCE TR-FRET;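 active = inhibition above its plate's cutoff, the mean of tested wells on that plate plus 3 SD, cut at about 29% in these data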;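 note: 0% = Melanotan II alone and 100% = Melanotan II plus saturating MCL0020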
Target sequence (P32245 whole entry, looked up): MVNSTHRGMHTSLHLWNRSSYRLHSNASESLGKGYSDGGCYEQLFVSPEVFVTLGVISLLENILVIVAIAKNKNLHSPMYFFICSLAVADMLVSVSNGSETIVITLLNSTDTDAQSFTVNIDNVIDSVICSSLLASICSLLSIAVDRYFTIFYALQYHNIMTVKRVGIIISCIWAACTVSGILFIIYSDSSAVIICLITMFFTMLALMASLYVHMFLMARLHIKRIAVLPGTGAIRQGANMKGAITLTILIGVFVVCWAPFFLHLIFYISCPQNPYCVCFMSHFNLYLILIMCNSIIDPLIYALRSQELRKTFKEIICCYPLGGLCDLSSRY
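Material – human MC4R-expressing U2OS cells · Repeats – no replicates · Detection – TR-FRET with Eu-cAMP and labeled anti-cAMP, 671 nm · Times – compound 30 min, challenge 1 h, detection 1 h · Compound – single nominal compound dose of 6.5 µM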
Beta2AR agonist = human beta-2 adrenergic receptor agonism by FAP; P07550; response, % (test concentration not listed); Am2.2-beta2AR cells, FAP receptor internalization, flow cytometry; 340,000 compounds, 0.43% hits;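 active = response above a set limit, near 3 SD of response in nonfluorescent compounds, cut at about 42% in these data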
TAAR1 antag = human TAAR1 antagonism; CHO RD-HGA16 TAAR1, Fluo-8 calcium fluorescence, antagonist; 360,000 compounds, 1.5% hits; Q96RJ0; AID 624466; inhibition, % at 3 µM;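 active = inhibition above a per-plate cutoff, the mean inhibition of test compounds on that plate plus 3 SD, cut at about 49% in these data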;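 note: 0% = DMSO plus EC80 beta-PEA response and 100% = DMSO alone without agonist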
Target sequence (Q96RJ0 whole entry, looked up): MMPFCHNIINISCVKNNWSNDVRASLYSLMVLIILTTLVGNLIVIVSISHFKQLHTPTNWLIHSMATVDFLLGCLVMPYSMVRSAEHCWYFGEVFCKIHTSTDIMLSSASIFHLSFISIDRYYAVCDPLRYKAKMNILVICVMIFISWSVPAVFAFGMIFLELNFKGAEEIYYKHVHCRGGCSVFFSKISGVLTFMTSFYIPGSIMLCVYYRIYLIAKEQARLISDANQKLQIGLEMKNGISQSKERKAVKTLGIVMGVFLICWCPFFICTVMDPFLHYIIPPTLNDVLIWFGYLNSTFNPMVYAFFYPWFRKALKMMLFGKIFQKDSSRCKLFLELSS
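Test system – hTAAR1-expressing CHO RD-HGA16 cells, Gα16-coupled · Reagent – β-PEA at EC80 concentration, post-compound challenge · Compound dosing – 3 µM, single point · Timing – 140 s kinetic read after compound, 140 s after agonist · Detection – Fluo-8 intracellular calcium dye fluorescence, real-time kinetic reads · Control set – DMSO and EC80 PEA controls · Repeats – n of 1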
TAAR1 ag = human TAAR1 agonism. activation, % at 3 µM. CHO RD-HGA16 TAAR1, Fluo-8 calcium fluorescence; vehicle wells 0%, saturating PEA agonist 100%. Q96RJ0. 360,000 compounds, 0.99% hits;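 active = activation above the mean activation of all test compounds in the run plus 3 SD, cut at about 38% in these data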
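System: CHO RD-HGA16 cells carrying human TAAR1 plus Gα16; Incubation: 17-24 h seeding, 75 min 37 °C dye, 30 min RT; Measured by: Fluo-8 fluorescence, 5 s baseline then 140 s kinetic read; Control set: DMSO and PEA EC100; Replication: single well for each compound.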
MC4R barr agon = activates human MC4R beta-arrestin recruitment. P32245. U2OS MC4R beta-arrestin complementation, luminescence; percent of melanotan II response, DMSO zero. activation, % at 8.9 µM. 360,000 compounds, 0.98% hits. AID 540308;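 active = activation above a per-plate cutoff, the mean activation of sample wells on that plate plus 3 SD, cut at about 8% in these data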
TAAR1 ag confirm = human TAAR1 agonism, confirmed; CHO RD-HGA16 TAAR1, Fluo-8 calcium fluorescence; scaled: DMSO 0%, maximal phenethylamine 100%; shares compounds with TAAR1 ag; activation, % at 3 µM; 2,400 compounds, 82% hits;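 active = activation above a cutoff set at the run's mean compound activation plus 3 SD, cut at about 39% in these data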
Ga16 ag counter = counter-screen for TAAR1 agonists: nonselective agonists in parental cells | shares compounds with TAAR1 ag | CHO-Ga16 parental, Fluo-8 calcium fluorescence; normalized to maximal ATP response, DMSO zero | activation, % at 3 µM | 2,400 compounds, 50% hits;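 active = activation above the run cutoff, the mean activation over all tested wells plus 3 SD, cut at about 12% in these data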;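 note: 0% = DMSO wells and 100% = maximal ATP response on the peak over basal ratio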
TAAR1 desens = human TAAR1 agonist that also desensitizes the receptor; shares compounds with TAAR1 ag; CHO RD-HGA16 hTAAR1, Fluo-8 calcium, beta-PEA response inhibition; inhibition, % at 3 µM; 2,400 compounds, 46% hits;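 active = inhibition above the run cutoff, the mean inhibition of all test compounds plus 3 SD, cut at about 49% in these data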;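 note: beta-PEA stimulus applied at its EC80; loss of beta-PEA calcium signal after compound pretreatment read as receptor desensitization; 0% = DMSO with beta-PEA at EC80 and 100% = DMSO alone without agonist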
Ga16 nonsel ant = counter-screen for TAAR1 agonists: nonselective Ga16 antagonists; shares compounds with TAAR1 ag; CHO-Ga16 ATP-induced calcium, Fluo-8 fluorescence; inhibition, % at 3 µM; 2,400 compounds, 39% hits; AID 651952;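 active = inhibition above the plate's mean compound inhibition plus 3 SD, computed per plate, cut at about 22% in these data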;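 note: 0% = EC80 ATP with DMSO and 100% = DMSO wells without ATP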
Active calls of the source: *; . = no result shown.

SMILES | HTR2A ag | MC4R antag cAMP | Beta2AR agonist | TAAR1 antag | TAAR1 ag | MC4R barr agon | TAAR1 ag confirm | Ga16 ag counter | TAAR1 desens | Ga16 nonsel ant
COc1ccc(C(=O)NC(=S)NNC(=O)c2ccccc2O)cc1 | 7.0 | -4.3 | 8.1 | 33.1 | 79.8* | 1.4 | 56.7* | 55.5* | 21.6 | 27.2*
O=C(COC(=O)c1cccc(S(=O)(=O)N2CCCCC2)c1)NCc1ccccc1 | 6.7 | -12.0 | 5.2 | 4.7 | 1.0 | -0.5 | . | . | . | .
Cc1cc(C)c(CN2CCN(C(=O)Cn3cc(C)c(=O)[nH]c3=O)CC2)c(C)c1 | . | . | . | -11.6 | -0.8 | . | . | . | . | .
CCOc1ccccc1NC(=O)COC(=O)C12CC3CC(CC(O)(C3)C1)C2 | 3.2 | 12.5 | -0.2 | 0.3 | 6.8 | -1.4 | . | . | . | .
Cc1c(CNCC(C)c2ccccc2)c(C(=O)O)c(C)n1Cc1ccccc1 (configuration not stated) | 6.2 | -5.1 | 1.7 | 5.9 | 89.6* | -0.9 | 78.4* | 1.7 | 18.1 | -2.5
Cc1cc(NC(=O)C2CCCC2)n(-c2nc3ccccc3[nH]2)n1 | 0.8 | -19.2 | -4.7 | 5.1 | 56.3* | 5.1 | -1.4 | -1.2 | 6.7 | 17.3
O=C(Nc1ccc(F)cc1)C(c1cccc(F)c1)N1CCN(CC(=O)N2CCCC2)CC1 (configuration not stated) | -2.3 | . | . | 2.5 | 3.7 | . | . | . | . | .
COC(=O)c1c(C)[nH]c(C(=O)COc2ccc3ccc(=O)oc3c2)c1C | 13.1 | -3.1 | 9.7 | 50.9* | 59.1* | -0.7 | 18.7 | 13.7* | 49.6* | 30.8*
CCOC(=O)c1ccc(Oc2cn[nH]c2-c2ccc(OCC(=O)NN)cc2O)cc1 | 5.7 | -3.0 | 5.9 | 34.5 | 86.1* | 0.0 | 46.7* | 16.6* | 26.8 | 21.3
O=C(COC(=O)c1ccc(O)cc1O)NC(=O)Cc1ccccc1 | -1.4 | 1.7 | 3.3 | 61.1* | 142.8* | -2.2 | 133.6* | 71.1* | 88.3* | 42.5*
O=C(Nc1ccc(Cl)c(Cl)c1)c1ccncc1 | -1.3 | -0.6 | -4.4 | 13.7 | 21.4 | -0.8 | . | . | . | .
COc1ccc(-c2csc(NC(=O)C3CC(=O)N(c4ccc5c(c4)OCCO5)C3)n2)cc1 (configuration not stated) | -0.4 | 14.5 | 7.0 | 2.7 | 7.7 | 1.7 | . | . | . | .
COc1ccc(CCNC(=O)C2CC3Cn4c(nc5cc(Cl)c(Cl)cc54)C3N2C)cc1 (configuration not stated) | 3.8 | 16.7 | -6.6 | 15.7 | 8.1 | -1.0 | . | . | . | .
C[C@H]1COc2cc(N3CCCCC3)ccc2S(=O)(=O)N1 | . | . | . | 0.6 | 0.1 | . | . | . | . | .
COc1ccccc1NC(=S)NC(=O)Cc1ccc(Cl)cc1 | -4.3 | -3.0 | -7.7 | 106.7* | 125.0* | 3.8 | 126.3* | 88.5* | 101.0* | 72.9*
COC(=O)c1ccc(CNC(=O)COC(=O)/C=C/c2cccc(OC)c2)cc1 | 4.4 | 0.5 | . | -20.9 | 0.8 | 0.2 | . | . | . | .
Cc1cccn2c(CNCCc3ccccn3)c(C(=O)N3CCOCC3)nc12 | -1.7 | 17.2 | 0.7 | 9.3 | 49.0* | -0.9 | 67.9* | 4.8 | 41.3 | 17.9
Nc1[nH]c(=O)ncc1-c1ccc([N+](=O)[O-])cc1 | . | . | . | -10.7 | 1.9 | . | . | . | . | .
Cc1nc2ccccc2n1CC(=O)c1ccc(O)c(O)c1 | 2.4 | 0.8 | 0.8 | 12.2 | -0.3 | -0.4 | . | . | . | .
Cc1cc(C)nc(OC(C(=O)O)C(OCC(C)C)(c2ccccc2)c2ccccc2)n1 (configuration not stated) | 5.3 | 4.2 | 1.2 | 4.3 | 108.4* | -0.9 | 125.0* | 74.4* | 20.8 | 8.3
COC(=O)[C@]12C[C@H](CC(=O)NCc3cccc4ccccc34)C(=O)N(Cc3ccccc3)C1=C[C@H](C(C)C)O[C@@H]2C1CC1 | . | . | . | -51.0 | 7.0 | . | . | . | . | .
O=C1CSC(=S)N1N=Cc1ccc(Cl)s1 | 2.5 | 0.4 | 10.1 | -13.0 | 2.8 | -0.1 | . | . | . | .
CCCCN1C(=O)C(CC(=O)NCc2cccc3ccccc23)CC(C(=O)N(C)C)=C1C (configuration not stated) | -0.7 | 5.8 | . | 1.6 | 1.3 | 0.9 | . | . | . | .
CCOC(=O)N[C@H](C(=O)N1CCC[C@H]1C(=O)NCCc1ccccc1Cl)C1CCCCC1 | . | . | . | 75.4* | 61.0* | . | 85.8* | -0.5 | 95.5* | -2.0
C=CCN(CC=C)S(=O)(=O)c1ccc2nc(NC(=O)C(C)C)sc2c1 | -6.2 | -14.4 | 15.3 | 7.9 | 39.5* | 0.0 | 69.1* | 30.6* | 28.2 | 11.2
Cc1ccc(-c2noc(CCC(=O)Nc3ccc4c(c3)OCO4)n2)cc1 | 1.6 | -5.2 | -5.5 | 80.1* | 83.0* | 0.9 | 3.4 | 5.8 | 14.0 | 23.7*
COc1ccc(C(=O)NNC(=S)NC(=O)c2cccc([N+](=O)[O-])c2)cc1 | 5.1 | -3.5 | -4.8 | 17.4 | 65.9* | -0.6 | 88.0* | 63.6* | 36.5 | 26.5*
CCN(CC)C(CNC(=O)CSc1nnnn1-c1c(C)cccc1C)c1ccco1 (configuration not stated) | 1.5 | 1.5 | 5.9 | -37.3 | 1.5 | -3.0 | . | . | . | .
CCCOC(=O)c1ccc2c(c1)C(=O)N(c1ccccc1)C2=O | 0.3 | 4.1 | -2.8 | 53.1* | 68.1* | 0.1 | 15.1 | 6.1 | 24.3 | 19.3
CC(C)c1c(C(=O)N/N=C/c2cccc3ccccc23)nnn1-c1nonc1N | 1.7 | 0.7 | 7.2 | 5.9 | 1.4 | -1.3 | . | . | . | .
